Measurements reported in PMC8419008 (Structure (London, England : 1993), 2021).
Substitutions are numbered along the chain they refer to. Entries after “also recorded” stand apart in the source; their conditions may differ.

What was measured:
[1] = target: T1, PLEKHA7 PH domain (PHA7, wild-type) (Homo sapiens, UniProt Q6IQ23); assay: ITC titration of wild-type PHA7 with soluble IP headgroups or PIP nanodiscs; settings: read-out: ITC Kd, PHA7; soluble IP headgroups; 23°C; single-site binding model; average of triplicate
T1 sequence (Q6IQ23 164-285): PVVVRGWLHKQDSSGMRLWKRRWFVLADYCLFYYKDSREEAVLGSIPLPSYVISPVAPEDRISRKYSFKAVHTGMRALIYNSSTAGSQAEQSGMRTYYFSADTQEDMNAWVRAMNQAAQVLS

[2] = target: T2, PHA7-D175K (PLEKHA7 PH domain mutant) (Homo sapiens, UniProt Q6IQ23, D175K); assay: ITC titration of mutant PHA7-D175K with soluble IP headgroups or PIP nanodiscs; format: binding; settings: soluble IP headgroups; for Kd: read-out: ITC Kd, PHA7-D175K, 23°C, single-site binding model, average of triplicate; for greater affinity of PHA7-D175K compared to wild-type: ITC
T2 sequence (Q6IQ23 164-285 D175K): T1 sequence (Q6IQ23 164-285) with D12K
Summary of the method: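 ITC run at 23°C in 15 mM Tris pH 7.6, 70 mM NaCl, 0.5 mM TCEP. Cell held 50 μM protein; syringe held 0.5 mM soluble IP headgroup. Protein concentration was set by A280. Integrated heats were fitted to a single-site binding model to obtain dissociation constants.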

[3] = target: T3, PHA7 (PLEKHA7 PH domain, wild-type) (Homo sapiens, UniProt Q6IQ23); assay: 1H/15N HSQC NMR chemical shift perturbation of 15N-labeled PHA7; format: binding; settings: 15°C; for NMR spectral perturbation / binding of PHA7: soluble or short-chain ligand, 1.5 molar equivalents; for NMR spectral change of PHA7 on incubation with nanodiscs: 1.5 molar equivalents of nanodiscs, 100% diC16-PC or 10% molar diC16-PIP
T3 sequence (Q6IQ23 164-285): T1 sequence (Q6IQ23 164-285)
Summary of the method: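 Human PLEKHA7 PH domain expressed as a GST fusion in E. coli BL21 in M9 with (15NH4)2SO4, then cleaved with HRV 3C, purified by cation exchange and gel filtration. Added directly to preformed MSP1D1Δh5 nanodiscs (100% diC16-PC, or 9/1 diC16-PC with diC16-PI(3,4,5)P3, -PI(4,5)P2 or -PI(3,4)P2). Read-out: 1H/15N chemical shift perturbations.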

[4] = target: T4, PHA7 (PLEKHA7 PH domain) (Homo sapiens, UniProt Q6IQ23); assay: Liposome co-sedimentation assay; format: binding; settings: pure diC16-PC liposomes or liposomes containing 10% molar diC16-PIP; SDS-PAGE
T4 sequence (Q6IQ23 164-285): T1 sequence (Q6IQ23 164-285)
Summary of the method: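 Small unilamellar vesicles made by bath sonication until translucent, from 100% diC16-PC or 9/1 diC16-PC/diC16-PI(4,5)P2 at 3 mg/mL. 200 uL vesicles mixed with 20 uM PH domain solution, 2 h at room temperature. Airfuge spin at 91,000 rpm for 20 h; supernatant and pellet analysed by SDS-PAGE.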

Compound	Kd [1] [µM]	Kd [2] [µM]	greater affinity of PHA7-D175K compared to wild-type [2]	NMR spectral perturbation / binding of PHA7 [3]	co-sedimentation of PHA7 with liposomes [4]	NMR spectral change of PHA7 on incubation with nanodiscs [3]
O=P(O)(O)O[C@@H]1[C@H](O)[C@H](O)[C@@H](OP(=O)(O)O)[C@H](OP(=O)(O)O)[C@H]1O [IP(4,5)P2, inositol (1,4,5) triphosphate]	30.5 ± 0.6	10.7 ± 0.2	three-fold			
O=P(O)(O)OC1[C@H](O)[C@H](OP(=O)(O)O)C(OP(=O)(O)O)[C@H](OP(=O)(O)O)[C@H]1O (stereo partly drawn) [IP(3,4,5)P3, inositol (1,3,4,5) tetraphosphate]	30.1 ± 2.3	3.5 ± 0.5	nine-fold	weak binding interaction with fast exchange binding dynamics		
phosphatidyl inositol (3,4,5) triphosphate [PI(3,4,5)P3]					abundant co-sedimentation	effectively obliterated
CCCCCCCCCCCCCCCC(=O)OC[C@H](COP(=O)([O-])OCC[N+](C)(C)C)OC(=O)CCCCCCCCCCCCCCC [diC16-PC, dipalmitoyl-phosphatidyl-choline]					does not sediment	no detectable NMR spectral changes
CCCCCCCC(=O)OC[C@H](COP(=O)(O)OC1[C@H](O)[C@H](O)C(O)[C@H](O)[C@H]1O)OC(=O)CCCCCCC (stereo partly drawn) [diC8-PI]				no perturbations; also recorded: does not bind		
